{"data": "Measured values of several laboratories", "target": "Dual specificity tyrosine-phosphorylation-regulated kinase 3 (DYRK3, Homo sapiens, UniProt O43781)", "note": "Each line is one published result; the experiments were not run side by side."}
{"SMILES": "Nc1nc(Nc2ccccc2)sc1C(=O)c1c(F)cccc1F", "effect on": "enzyme activity", "mode": "inhibitor", "concentration": "10 µM", "quantity": "remaining activity", "result": "83%"}
{"SMILES": "O=C(O)c1ccc2c(c1)nc(NCc1ccccc1)c1ncncc12", "effect on": "enzyme activity", "mode": "inhibitor", "method": "radiometric", "concentration": "1 µM", "quantity": "remaining activity", "result": "31%"}
{"SMILES": "CC/C(=N\\NC(=O)NCc1cccc(O)c1)c1ccc(O)c(C)c1O", "effect on": "enzyme activity", "mode": "inhibitor", "concentration": "0.1 µM", "quantity": "inhibition", "result": "1.6%"}
{"SMILES": "Oc1cccc(-c2nc(N3CCOCC3)c3oc4ncccc4c3n2)c1", "effect on": "enzyme activity", "mode": "inhibitor", "concentration": "10 µM", "quantity": "remaining activity", "result": "64%"}
{"SMILES": "Cn1cncc1C1=CN(c2ncnc3[nH]cnc23)CCS1", "effect on": "enzyme activity", "mode": "inhibitor", "method": "radiometric", "concentration": "2 µM", "quantity": "inhibition", "result": "90.9%"}
{"SMILES": "COc1cc(-c2cc(-c3ccc(N4CCNCC4)cc3)cnc2C)cc(OC)c1OC", "effect on": "enzyme activity", "mode": "inhibitor", "concentration": "1 µM", "quantity": "inhibition", "result": "1%"}
{"SMILES": "N#CCCc1ccc2c(c1)-c1[nH]c3ccc([N+](=O)[O-])cc3c1CC(=O)N2", "effect on": "cell-free assay", "concentration": "0.5 µM", "quantity": "remaining signal", "result": "97.6%"}
{"SMILES": "O=C(O)c1ccc2c(c1)nc(NCCc1cccc(Cl)c1)c1ncncc12", "effect on": "enzyme activity", "mode": "inhibitor", "method": "radiometric", "concentration": "1 µM", "quantity": "remaining activity", "result": "37%"}
{"SMILES": "Cn1cnc(Br)c1C1=CN(c2ncnc3[nH]cnc23)CCS1", "effect on": "enzyme activity", "mode": "inhibitor", "method": "radiometric", "concentration": "2 µM", "quantity": "inhibition", "result": "98%"}
{"SMILES": "O=C(O)c1ccc2c(c1)nc(NCCc1cccc(F)c1)c1ccncc12", "effect on": "enzyme activity", "mode": "inhibitor", "method": "radiometric", "concentration": "1 µM", "quantity": "remaining activity", "result": "7%"}
{"SMILES": "COc1cc2ncnc(Nc3ccc(Oc4ccccc4)c(C)c3C)c2cc1OC", "effect on": "enzyme activity", "mode": "inhibitor", "concentration": "1 µM", "quantity": "inhibition", "result": "-3%"}
{"SMILES": "O=C(O)c1ccc2c(c1)nc(Nc1cccc(F)c1)c1ncncc12", "effect on": "enzyme activity", "mode": "inhibitor", "method": "radiometric", "concentration": "1 µM", "quantity": "remaining activity", "result": "9%"}
{"SMILES": "CN(c1ncccc1CNc1nc(Nc2ccc3c(c2)CC(=O)N3)ncc1C(F)(F)F)S(C)(=O)=O", "effect on": "enzyme activity", "mode": "inhibitor", "concentration": "1 µM", "quantity": "inhibition", "result": "66.8%"}
